The nature of the data set: AUC (0 to infinity) in Cynomolgus monkey at 3 mg/kg, po and measured upto 24 hrs by LC-MS/MS analysis. Format: ADME, organism-based, Macaca fascicularis. Also on record: time < 24 hrs, dose 3 mg/kg, route po. The conditions noted are these: in vivo. Summed up:
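Single oral 3 mg/kg dose in mouse, SD rat, beagle dog and cynomolgus monkey. Total plasma exposure after the oral dose gave Cmax, Tmax, AUC0-inf and F. Values are means of two to three animals.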

The structures appear in SMILES notation.

On to `FC(F)(F)c1nccc2cc(Nc3n[nH]c4ncccc34)ccc12`, for which the AUC(0-inf) came to 2.81 µM·h.

These data come from ChEMBL document CHEMBL5257040, “Discovery of VU2957 (Valiglurax): An mGlu4 Positive Allosteric Modulator Evaluated as a Preclinical Candidate for the Treatment of Parkinson's Disease” (ACS Med Chem Lett, 2019).
